Kir21 inh – inhibitors of mouse Kir2.1 inward-rectifier potassium channel; P35561; HEK293-Kir2.1, FluxOR thallium flux fluorescence; stronger effect = lower value; B-score at 10 µM; 0.85% of 310,000 active; AID 1672;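 active = fluorescence ratio B-score at or below minus 3 SD of library scores, with starting-brightness B-score within 2 SD, cut at about -4.2 in these data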;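 note: channel flux triggered by added potassium and thallium sulfate stimulus; B-score of peak minus minimum fluorescence over baseline after thallium stimulus; more negative B-score means stronger Kir2.1 block with less thallium influx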
hERG protect – hERG (human) protection from proarrhythmic block. Q12809. CHO-hERG, FluxOR thallium flux, dofetilide IC70 present. activation (rescue from dofetilide block), less the hit threshold, % at 10 µM. 0.51% of 310,000 active. AID 1511;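 active = activation above the mean of controls blocked by dofetilide plus 5 SD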;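 note: thallium influx through hERG after potassium depolarization seen as dye fluorescence rise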
KCNK3 block – human KCNK3 channel inhibition, primary screen; O14649; CHO-KCNK3 thallium flux, FluxOR fluorescence; stronger effect = lower value; B-score at 10 µM; 0.84% of 340,000 active;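 active = B-score under library mean minus 4 SD, starting fluorescence ratio at most library mean plus 5 SD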;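 note: more negative B-score means stronger inhibition of thallium flux through KCNK3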
KCNK9 block – human KCNK9 channel inhibition; Q9NPC2; HEK293 KCNK9, FluxOR thallium flux fluorescence; stronger effect = lower value; B-score at 10 µM; 1.2% of 310,000 active; AID 488922;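 active = ratio B-score over 3 SD below the library mean, with starting fluorescence within 5 SD of its mean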;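 note: negative B-score means less thallium flux so channel inhibition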
Target sequence (Q9NPC2 whole entry, looked up): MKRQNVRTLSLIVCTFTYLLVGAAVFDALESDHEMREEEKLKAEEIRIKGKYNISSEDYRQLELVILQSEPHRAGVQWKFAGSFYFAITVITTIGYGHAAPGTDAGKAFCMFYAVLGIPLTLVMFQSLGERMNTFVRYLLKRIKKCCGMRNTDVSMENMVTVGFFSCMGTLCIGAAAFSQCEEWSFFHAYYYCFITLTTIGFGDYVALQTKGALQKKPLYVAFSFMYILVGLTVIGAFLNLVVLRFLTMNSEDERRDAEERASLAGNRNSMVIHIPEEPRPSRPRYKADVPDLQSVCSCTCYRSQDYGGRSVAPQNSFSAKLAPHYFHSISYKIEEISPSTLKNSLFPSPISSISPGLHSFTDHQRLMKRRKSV
KCNQ1 block – human KCNQ1 channel inhibition | AID 2642 | P51787 | B-score at 10 µM | 1.3% of 310,000 active | CHO-K1 KCNQ1, FluxOR thallium flux fluorescence; stronger effect = higher value;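 active = compounds whose thallium flux B-score, printed positive for inhibition, exceeds three library SD while starting fluorescence stays within three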;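 note: channel opened by potassium depolarization with thallium stimulus after 20 min compound exposure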
KCNQ1 pot – potentiates or activates the human KCNQ1 potassium channel; CHO-K1 KCNQ1, thallium flux FluxOR fluorescence; stronger effect = higher value; P51787; B-score at 10 µM; 0.35% of 310,000 active;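 active = fluorescence ratio B-score, a plate-corrected score, at least three library SD, with initial intensity B-score within 5 SD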
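Test system: CHO-K1 cells stably expressing KCNQ1 / Medium: assay buffer / Also added: depolarizing K+/Tl+ stimulus, K2SO4 and Tl2SO4 each 12.5 mM in 5x stock / Incubation: 90 min dye loading and 20 min compound exposure, both at room temperature / Signal: thallium influx via FluxOR fluorescence, kinetic imaging / Evaluation: B score of baseline-normalized fluorescence ratio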
Large screens that a line does not name were inactive. Sampled rows, rich in hits. Any-hit rate of the full collection: about 3.7%.

CC(=O)C1=NN(c2ccccc2)C(c2ccc3c(c2)OCO3)N1c1ccc(N2CCOCC2)cc1 (stereo unspecified)	none
COc1ccccc1CNC(=O)C1(NC(=O)Nc2ccc(C)cc2)CCCCC1	none
CC(=O)Oc1cc(C(=O)OCC(=O)NC23CC4CC(CC(C4)C2)C3)cc(OC(C)=O)c1OC(C)=O	none (no result: Kir21 inh, hERG protect, KCNK9 block, KCNQ1 block, KCNQ1 pot)
CCn1c(=O)c(C(=O)NNS(=O)(=O)c2ccc(Cl)cc2)c(O)c2ccccc21	KCNQ1 block 6
CS(=O)(=O)c1sc(C#N)c2c1C(=O)CC(c1ccccc1)C2 (stereo unspecified)	KCNQ1 pot 27
O=S(=O)(c1ccc(F)cc1)N1CCN(c2ccccn2)CC1	none
COc1cc(/C=N/NC(=O)CCN2CCN(C(c3ccccc3)c3ccccc3)CC2)ccc1O	none
CCc1ccc(OCC(=O)NC(=S)Nc2ccc(C(C)=O)cc2)c(Br)c1	hERG protect 4.9
CCOC(=O)C1=C(C)NC(C)=C(C(=O)OCC)C1/C=C/c1ccccc1OC	none
C=CCn1c(SCC(=O)c2ccc(Cl)cc2)nnc1-c1ccc2c(c1)OCO2	Kir21 inh -5.4
O=C(COc1ccc(Cl)cc1)NCCSCc1cccc(Cl)c1	KCNQ1 block 6
COc1cccc(C=Nc2ccccc2C(=O)Nc2ccccc2)c1O	none
COc1ccc2cc(C(=O)C3CCCN(Cc4cccc(C)n4)C3)ccc2c1 (stereo unspecified)	none
CCOc1cc(/C=N/O)ccc1OCc1ccc(F)cc1	none
C[C@@H]1CC=C[C@H]2[C@H]1C(=O)N(Cc1ccccc1)[C@H]2c1ccc(F)c(Br)c1	KCNK9 block -19, KCNQ1 block 10 (no result: KCNK3 block)
Cc1nc2ccccn2c1C(=O)CSc1ccccc1	none
CCCCCCCCCS(=O)(=O)N/N=C/c1cccc([N+](=O)[O-])c1	KCNQ1 block 8
CSC(=S)N/N=C/c1ccc(N(C)C)cc1	KCNQ1 pot 9
CSc1nc(C)nc(N/C=C(\C#N)S(=O)(=O)c2ccccc2Cl)n1	none
CCn1c(CNc2ccc(Cl)cc2)nnc1SCC(=O)OC1CCCCC1	Kir21 inh -6.62
CCCCc1ccc(NC(=O)CSC2=NN3CCCC(=O)N=C3S2)cc1	none
N#CC1=C(N)SC(N)=C(C#N)C1Cc1ccccc1	KCNQ1 block 9
CNCCCOc1ccc(C)cc1Br	none
CCC(NC(=O)c1oc2ccccc2c1COC)c1ccc(OC)cc1 (stereo unspecified)	Kir21 inh -5.66
O=C(COC(=O)c1ccc(Sc2ccccc2)c([N+](=O)[O-])c1)NC1CCS(=O)(=O)C1 (stereo unspecified)	none
CCOC(=O)C1=C(Cc2ccc(Cl)cc2)C(=O)c2ccccc2C1=O	KCNQ1 block 10
COC(=O)[C@]1(C)N[C@H](CN(C)S(=O)(=O)c2ccccc2)[C@@H]2C(=O)N(Cc3ccccc3)C(=O)[C@@H]21	none (no result: Kir21 inh, hERG protect, KCNK9 block, KCNQ1 block, KCNQ1 pot)
CN(CCO)c1nc(N)c(C#N)c(CC#N)c1C#N	none
O=C(O)C1C2C=CC(C2)C1C(=O)Nc1ccc(Cl)c(Cl)c1 (stereo unspecified)	none
O=C(CSc1ccc(-c2ccccc2)nn1)N1CCCCC1	hERG protect 40
COc1ccc(C(=O)NC(=S)Nc2ccc(Cc3ccncc3)cc2)cc1	none
COc1ccccc1N1CCN(C(c2ccccc2Cl)c2nnnn2C(C)(C)C)CC1 (stereo unspecified)	none (no result: Kir21 inh, hERG protect, KCNK9 block, KCNQ1 block, KCNQ1 pot)
C/C(=N/NC(=O)c1cc2ccccc2cc1O)C1C(=O)c2ccccc2C1=O	none
O=C1C=CC(=O)N1c1cccc(-c2ccccc2)c1	none
S=c1[nH]nc(CSc2nc3ccccc3s2)n1C1CCCCC1	KCNK9 block -7.5, KCNQ1 pot 22
CC(C)c1cccc(C(C)C)c1NC(=O)COC(=O)[C@H](C)NC(N)=O	hERG protect 11
Cc1ccc(C)c(N2CCN(C(=O)c3cc4sccc4n3C)CC2)c1	none
CCN1CCc2c(sc(NC(=O)c3ccc(S(=O)(=O)N(C)c4ccccc4)cc3)c2C(=O)NC)C1	KCNQ1 block 21
O=C(NC(=S)Nc1ccc2c(c1)OCCO2)c1ccccc1	none
COc1ccc(-c2c[n+]3c4n2CCCCC4=C(c2ccc(Br)cc2)C3)cc1	KCNQ1 block 11
Cc1sc2ncnc(N3CCC(C(=O)NNC(=O)c4ccc(Cl)cc4)CC3)c2c1C	none

Screens (PubChem)
